A short description of the data set: Toxicity liver stage against HepG2, at 10uM. Set-up: test concentration 10 uM, cell line HepG2-A16-CD81EGFP. The data set is classed as cell-based. The conditions noted are these: human, HepG2-A16-CD81EGFP cells; read-out: INHIBITION
In outline: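 Uninfected HepG2-A16-CD81EGFP cells, 3 × 10^3 per well, 1536-well, plated on prespotted compound at 10 μM final, parasite-free screening media added to match infected plates; puromycin 10 μM positive, DMSO 0.5% negative; run in parallel with 48 h PbLuc assay at 37 °C, 5% CO2; viability by CellTiter-Glo luminescence, normalized to controls.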
Take `COc1cccc(CN2CCN3C(=O)NC[C@H]3C2)n1`: the cytotoxicity at 10 µM is -1.45%. For `CCCc1nnc(SCc2cc(=O)n3c4c(sc3n2)CCCC4)[nH]1`, the cytotoxicity at 10 µM was -1.05%.

Regarding `CC(C)CNc1c(NCc2ccco2)c(=O)c1=O`, the cytotoxicity at 10 µM is -10.6%.

Consider `Cc1nc2sc(C(=O)N3CCNC(=O)C3)c(C)c2c(=O)[nH]1`, for which the cytotoxicity at 10 µM was found to be 4.13%. Consider `O=C(Nc1cccs1)N1CC(c2nc(C3CC3)no2)C1`, for which the cytotoxicity at 10 µM is -0.921%. Consider `Cn1cnc(C(=O)N2CC3(CCN(S(=O)(=O)c4ccccc4)C3)C2)c1`, for which the cytotoxicity at 10 µM is 3.8%. The result for `CN(C)C(=O)N1CCC2(CC(=O)N(c3ccc4c(c3)OCO4)C2)C1` (stereo not drawn) reads 8.04%; that for `O=C(Nc1ccccc1)C1=NOC2(CCCNC2)C1` (stereo not drawn), 1.02%. As to `Cc1noc(C2CCC3(CCN(C(=O)c4cnccn4)CC3)O2)n1` (stereo not drawn), the cytotoxicity at 10 µM turned out to be 7.19%.

As to `COCC(=O)N1CCC2(COCc3c(C)nc(N(C)C)nc32)C1` (stereo not drawn), the cytotoxicity at 10 µM stood at 9.09%. Turning to `O=C(NCC1CCCO1)c1nc2c(s1)CCCN2c1ncccn1` (stereo not drawn), the cytotoxicity at 10 µM is -5.17%.

For `CCN1C(=O)CCCC12CCCN(C(=O)c1conc1C)C2` (stereo not drawn), the cytotoxicity at 10 µM came out at 4.57%.

Take `CC(=O)N[C@@H]1CN(C(=O)c2cccc(C(F)(F)F)c2)C[C@H]1O`: the cytotoxicity at 10 µM turned out to be 1.9%. The result for `CNc1ccc(C2CN(c3cc(C)nc(N)n3)CCO2)nc1` (stereo not drawn) reads 4.72%. In the case of `CCc1nnc(Nc2cc(C)nc(C3CN(C(C)=O)CCO3)c2)s1` (stereo not drawn), the cytotoxicity at 10 µM came out at 4.74%.

As to `C[C@]1(O)CCN(Cc2ncccc2F)C[C@@H]1Oc1cccc(F)c1`, the cytotoxicity at 10 µM is -1.37%. The figure for `Cc1cccnc1Nc1nccc(C2CN(CC(N)=O)C2)n1` is -34.3%. In the case of `CC(=O)N1CCCC(c2ccc(N3CCOCC3)cn2)C1` (stereo not drawn), the cytotoxicity at 10 µM was -18.9%. Regarding `CC(C)(C)C(=O)N1CCC(n2nc(-c3ccco3)ccc2=O)CC1`, the cytotoxicity at 10 µM is -15.4%. As to `CC(C)(C)OC(=O)N1CCN(c2nnc(Br)s2)CC1`, the cytotoxicity at 10 µM came out at 10.8%. The figure for `O=C(O)c1cnc(OCC2CC2)c(Br)c1` is 9.38%. In the case of `O=C(c1ccco1)N(c1ccc(F)cn1)C1CCOCC1`, the cytotoxicity at 10 µM was -19.8%. On to `O=C(COC1CCCCC1)Nc1ccn(CCc2ccncc2)n1`, for which the cytotoxicity at 10 µM is -3.87%.

As to `Clc1ccc(N2CCN(CCCN3CCCCC3)CC2)nc1`, the cytotoxicity at 10 µM worked out at 0.563%. On to `O=C1COc2cc(C(=O)N3CCCC(n4ccnc4)C3)ccc2N1` (stereo not drawn), for which the cytotoxicity at 10 µM turned out to be 1.75%. Regarding `CC1CN(C(=O)Nc2cc(C(F)(F)F)c[nH]c2=O)CCO1` (stereo not drawn), the cytotoxicity at 10 µM turned out to be 3.44%. Take `CCN(CC)C1CCN(C(=O)NCc2cccc(NC(C)=O)c2)C1` (stereo not drawn): the cytotoxicity at 10 µM was 4.55%. As to `CC1COc2ccccc2N1C(=O)c1ccnc(-n2cncn2)c1` (stereo not drawn), the cytotoxicity at 10 µM is 12.5%. In the case of `COc1cc(CN(C)C(=O)NCc2cccnc2OC)ccc1SC`, the cytotoxicity at 10 µM is -8.82%.

Consider `Cc1ccc(CNC(C)c2nnc3n2CCCC3)o1` (stereo not drawn), for which the cytotoxicity at 10 µM is -7.17%. For `O=C(NCc1nccn1CCc1ccccc1)NCC1(O)CCC1`, the cytotoxicity at 10 µM is -2.97%. Turning to `CC1CN(C)c2ccccc2CN1C(=O)c1cscn1` (stereo not drawn), the cytotoxicity at 10 µM was -1.03%.

With `O=C(Nc1cccn(Cc2ccccc2)c1=O)c1ccncc1F`, the cytotoxicity at 10 µM turned out to be 14.8%. With `Cc1ccc(CCC(C)NC2CCN(C(N)=O)CC2)cc1` (stereo not drawn), the cytotoxicity at 10 µM is -0.613%.

On to `Cc1cc(CNc2ccc3nc(C)sc3c2)no1`, for which the cytotoxicity at 10 µM is -5.2%. The figure for `CN(C)c1cccc(CNC(=O)Nc2ccc3[nH]nnc3c2)n1` is 3.15%. In the case of `Cc1nc(CNC(C(=O)N2CCOCC2)c2ccccc2)cs1` (stereo not drawn), the cytotoxicity at 10 µM was 7.33%. Regarding `Cc1cnn(CCCNC(=O)NCCS(=O)(=O)Nc2ccccc2)c1`, the cytotoxicity at 10 µM stood at 1.07%. Consider `CCNC(=O)C1CCCN(C(=O)Nc2cc(C#N)ccc2OCC)C1` (stereo not drawn), for which the cytotoxicity at 10 µM was -1.71%. On to `CC(C)CNC(=O)C1=NOC2(CCN(Cc3ccoc3)C2)C1` (stereo not drawn), for which the cytotoxicity at 10 µM was -3.42%. The result for `CC(C)n1cc(-c2nc3cc(S(=O)(=O)N4CCCC4)ccc3n2C)cn1` reads 1.12%; that for `Cc1nc(N2CCCC(OCc3ccccn3)C2)c2c(C)noc2n1` (stereo not drawn), 0.622%; that for `O=C(CCN1CCCO1)N1CCCC(CO)(CCCc2ccccc2)C1` (stereo not drawn), 2.76%. The result for `CCCn1c(C)c(CC(=O)NCCNC(C)=O)c2c1CC(C)(C)CC2=O` reads 6.2%. On to `Cc1c[nH]c(C(=O)N2CCCC2c2ccc(C(=O)N3CCSCC3)s2)n1` (stereo not drawn), for which the cytotoxicity at 10 µM turned out to be 2.73%. For `Cc1oc(-c2ccoc2)nc1CN1CCC[C@H]1CO`, the cytotoxicity at 10 µM was -16.5%. The figure for `CCc1cnc(NCC(CC)N2CCOCC2)nc1` (stereo not drawn) is 12.8%. Consider `COc1ccccc1S(=O)(=O)N1CCC2(CC1)OCCCC2O` (stereo not drawn), for which the cytotoxicity at 10 µM stood at 0.0773%. `CCN1CCn2nc(CCC(=O)N3CCCC3)cc2C1`: the cytotoxicity at 10 µM stood at 0.685%. The figure for `CCN(CC)CC(=O)N(C)C(c1cccc(F)c1)c1ccccn1` (stereo not drawn) is -6.54%. On to `CCN(Cc1ccc2c(c1)OCO2)S(=O)(=O)N(C)C(C)C`, for which the cytotoxicity at 10 µM was determined as 8.55%. The result for `COC(=O)C(NC(=O)CCc1ccco1)c1cc(F)ccc1F` (stereo not drawn) reads -0.448%; that for `CN(Cc1cccs1)C(=O)CN1CCCC(Cn2cncn2)C1` (stereo not drawn), -3.95%; that for `CN(C)c1cc(C(=O)N2CCCC2)ccn1`, -4.1%. `CC(C(=O)N1CCCN(Cc2cscn2)CC1)N1CCOCC1` (stereo not drawn): the cytotoxicity at 10 µM was -11.4%. `Cn1cc(C#N)c(=O)n(CC(O)c2ccccc2F)c1=O` (stereo not drawn): the cytotoxicity at 10 µM was -11%. `O=C(NCCCOCC1CC1)Nc1ccc(-n2cncn2)c(F)c1`: the cytotoxicity at 10 µM was -0.132%. The figure for `CCN(CC1COc2ccccc2O1)C(=O)CCn1cncn1` (stereo not drawn) is -9.21%; for `Cc1nc(-c2ccsc2)ccc1C(=O)NC(C)CN1CCOCC1` (stereo not drawn) it is -13.8%. In the case of `Cc1ccccc1CN(C)C(=O)CN1CCOC(Cn2cccn2)C1` (stereo not drawn), the cytotoxicity at 10 µM is -5.1%. In the case of `Cc1cc(C)n(CC2CCCN2Cc2cscn2)n1` (stereo not drawn), the cytotoxicity at 10 µM was -7.65%. Regarding `COCCN1CCC(CNC(=O)C2(c3cccc(C)c3)CC2)CC1`, the cytotoxicity at 10 µM was -1.88%. For the compound `O=C(NCc1cccs1)c1nc2c(o1)CN(C(=O)c1cccnc1)C2`, the cytotoxicity at 10 µM is -6.04%. The result for `CN(Cc1cncnc1)[C@H]1CN(CC2CC2)[C@@H]2CCCO[C@@H]21` reads -9.87%; that for `CN(C)Cc1nnc2n1CCN(c1cnccn1)CC2`, -10.8%; that for `c1ccc(OC[C@]23COC[C@H]2CN(C2CCOCC2)C3)nc1`, -2.6%.

With `CN(C)CCN1CCN(Cc2cccc(C#N)c2)Cc2cccnc21`, the cytotoxicity at 10 µM is -1.57%. Regarding `Fc1cccc(-c2c[nH]c(C3CCCN3)n2)c1` (stereo not drawn), the cytotoxicity at 10 µM was -5.93%. Turning to `O=C(NC1CC1)N1Cc2[nH]nc(COc3cccnc3)c2C1`, the cytotoxicity at 10 µM was 4.77%.

Regarding `COCC(=O)NCC1Cn2nnc(-c3ccncc3)c2CO1` (stereo not drawn), the cytotoxicity at 10 µM amounted to 8.22%.

For the compound `CN1CC(=O)N(c2cccc(F)c2)CC12CCN(CC1CCOCC1)C2` (stereo not drawn), the cytotoxicity at 10 µM turned out to be 0.887%. `CC(C)NC(=O)[C@H]1C[C@@H]2[C@@H](C1)OCCN2Cc1cnn(C)c1`: the cytotoxicity at 10 µM amounted to 5.68%. Take `O=C(CC1CCC2(CC1)CCN(Cc1cccnc1)CC2)N1CC=CC1`: the cytotoxicity at 10 µM is -2.13%.

The values are drawn from ChEMBL document CHEMBL4513216, “Probing the Open Global Health Chemical Diversity Library for Multistage-Active Starting Points for Next-Generation Antimalarials” (ACS Infect Dis, 2020).
